This note sets out measurements from ChEMBL document CHEMBL3632550, “Saponarin activates AMPK in a calcium-dependent manner and suppresses gluconeogenesis and increases glucose uptake via phosphorylation of CRTC2 and HDAC5” (Bioorg Med Chem Lett, 2015).

The structures appear in SMILES notation. Active and inactive are the calls of the source. The calls are words filed in the database; no cut-off is given here.

The target in the assay is AMP-activated protein kinase, AMPK (Homo sapiens) (UniProt P54646+O43741+P54619+Q9UGJ0+Q9Y478+Q13131+Q9UGI9). As to the kind of experiment: Activation of AMPK in human HepG2 cells assessed as reduction of gluconeogenesis at 1 mM after 24 hrs by enzymatic colorimetric assay. The format is cell-based. In outline: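 HepG2 cells seeded in DMEM with 10% FBS, switched next day to FBS-free medium and treated 24 h. Medium then replaced by glucose-free, phenol red-free DMEM with 20 mM sodium lactate and 2 mM sodium pyruvate. After 6 h, glucose released into the medium was measured by enzymatic colorimetric assay and normalized to total cell protein. Mean ± SEM; one-way ANOVA with Tukey test.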

`CN(C)C(=N)NC(=N)N`: the result was Active.
